Laboratory results reported in ChEMBL document CHEMBL1135528, “Monocyclic human tachykinin NK-2 receptor antagonists as evolution of a potent bicyclic antagonist: QSAR and site-directed mutagenesis studies” (J Med Chem, 2002).
Where a chain is given by its changes, count along the chain named. pKi: −log10 of the molar value. Activity calls are given as the source filed them. The calls are words filed in the database; no cut-off is given here. *1 amine or outer side, *2 acyl side, *3 side chain or, on linkers, in order; H or OH if unused. Where a SMILES comes first, the peptide text is derived from it. Bridges are numbered along the chain shown (N, C = ends). [ ]: non-standard residue; d: D form. Suc = O=C(CCC(=O)[*:2])[*:1]; Dap = NC[C@H](N)C(=O)O

How the values were obtained:
Substance-K receptor = target: T1, Substance-K receptor (Homo sapiens, UniProt P21452); experiment: Inhibitory affinity constant (pKi) against tachykinin receptor 2 (NK-2R) using heterologous competition experiments
T1 sequence (P21452 whole entry): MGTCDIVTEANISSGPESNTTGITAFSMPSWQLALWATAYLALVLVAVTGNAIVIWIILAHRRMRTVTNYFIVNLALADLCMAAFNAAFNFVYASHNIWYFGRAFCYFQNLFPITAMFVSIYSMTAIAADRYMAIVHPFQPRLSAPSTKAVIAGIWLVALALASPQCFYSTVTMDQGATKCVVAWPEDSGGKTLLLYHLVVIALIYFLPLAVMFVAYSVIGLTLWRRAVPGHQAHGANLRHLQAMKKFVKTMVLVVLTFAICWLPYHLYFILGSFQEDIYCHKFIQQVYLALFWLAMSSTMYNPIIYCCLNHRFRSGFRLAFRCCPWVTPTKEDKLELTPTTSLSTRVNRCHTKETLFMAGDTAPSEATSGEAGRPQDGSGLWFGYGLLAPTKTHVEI
Summary of the method: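 Buffer was 50 mM Tris-HCl pH 7.4. Competitors ranged 0.3 pM–10 μM. Filter-bound radioactivity was counted, and pKi was obtained by fitting competition curves. Mean ± sem of duplicate experiments.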

[1] = system: Substance-K receptor (Homo sapiens), P21452 [N110A]
Substance-K receptor (Homo sapiens), P21452 [N110A], sequence (P21452 whole entry N110A): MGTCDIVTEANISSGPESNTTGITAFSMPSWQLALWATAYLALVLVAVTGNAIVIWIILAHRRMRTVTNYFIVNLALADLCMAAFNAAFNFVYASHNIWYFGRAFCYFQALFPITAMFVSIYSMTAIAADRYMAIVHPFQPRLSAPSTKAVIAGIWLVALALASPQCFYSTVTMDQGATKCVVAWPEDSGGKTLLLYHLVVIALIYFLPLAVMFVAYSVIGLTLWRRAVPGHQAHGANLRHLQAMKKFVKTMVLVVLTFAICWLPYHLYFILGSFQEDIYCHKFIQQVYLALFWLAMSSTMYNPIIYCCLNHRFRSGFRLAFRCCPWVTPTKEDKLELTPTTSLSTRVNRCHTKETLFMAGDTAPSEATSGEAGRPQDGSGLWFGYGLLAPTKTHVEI

[2] = system: Substance-K receptor (Homo sapiens), P21452 [Q166A]
Substance-K receptor (Homo sapiens), P21452 [Q166A], sequence (P21452 whole entry Q166A): as the sequence (P21452 whole entry N110A) above, with A110N, Q166A counted along it

[3] = system: Substance-K receptor (Homo sapiens), P21452 [F112A]
Substance-K receptor (Homo sapiens), P21452 [F112A], sequence (P21452 whole entry F112A): as the sequence (P21452 whole entry N110A) above, with A110N, F112A counted along it

[4] = system: Substance-K receptor (Homo sapiens), P21452 [Y169A]
Substance-K receptor (Homo sapiens), P21452 [Y169A], sequence (P21452 whole entry Y169A): as the sequence (P21452 whole entry N110A) above, with A110N, Y169A counted along it

[5] = system: Substance-K receptor (Homo sapiens), P21452 [Y289T]
Substance-K receptor (Homo sapiens), P21452 [Y289T], sequence (P21452 whole entry Y289T): as the sequence (P21452 whole entry N110A) above, with A110N, Y289T counted along it

[6] = system: Substance-K receptor (Homo sapiens), P21452 [Y289F]
Substance-K receptor (Homo sapiens), P21452 [Y289F], sequence (P21452 whole entry Y289F): as the sequence (P21452 whole entry N110A) above, with A110N, Y289F counted along it

[7] = system: Substance-K receptor (Homo sapiens), P21452 [Y206F]
Substance-K receptor (Homo sapiens), P21452 [Y206F], sequence (P21452 whole entry Y206F): as the sequence (P21452 whole entry N110A) above, with A110N, Y206F counted along it

[8] = system: Substance-K receptor (Homo sapiens), P21452 [Y269A]
Substance-K receptor (Homo sapiens), P21452 [Y269A], sequence (P21452 whole entry Y269A): as the sequence (P21452 whole entry N110A) above, with A110N, Y269A counted along it

[9] = system: Substance-K receptor (Homo sapiens), P21452 [F293A]
Substance-K receptor (Homo sapiens), P21452 [F293A], sequence (P21452 whole entry F293A): as the sequence (P21452 whole entry N110A) above, with A110N, F293A counted along it

[10] = system: T2, Substance-K receptor (Homo sapiens), P21452 [C167A]
T2 sequence (whole entry): T1 sequence (P21452 whole entry) with C167A

[11] = system: T3, Substance-K receptor (Homo sapiens), P21452 [S170A]
T3 sequence (whole entry): T1 sequence (P21452 whole entry) with S170A

[12] = system: Substance-K receptor (Homo sapiens), P21452 [H198A]
Substance-K receptor (Homo sapiens), P21452 [H198A], sequence (P21452 whole entry H198A): as the sequence (P21452 whole entry N110A) above, with A110N, H198A counted along it

[13] = system: Substance-K receptor (Homo sapiens), P21452 [T171A]
Substance-K receptor (Homo sapiens), P21452 [T171A], sequence (P21452 whole entry T171A): as the sequence (P21452 whole entry N110A) above, with A110N, T171A counted along it

[14] = system: T4, Substance-K receptor (Homo sapiens), P21452 [W263A]
T4 sequence (whole entry): T1 sequence (P21452 whole entry) with W263A

[15] = system: Substance-K receptor (Homo sapiens), P21452 [I202F]
Substance-K receptor (Homo sapiens), P21452 [I202F], sequence (P21452 whole entry I202F): as the sequence (P21452 whole entry N110A) above, with A110N, I202F counted along it

[16] = system: Substance-K receptor (Homo sapiens), P21452 [Y269F]
Substance-K receptor (Homo sapiens), P21452 [Y269F], sequence (P21452 whole entry Y269F): as the sequence (P21452 whole entry N110A) above, with A110N, Y269F counted along it

[17] = system: T5, Substance-K receptor (Homo sapiens), P21452 [Y266F]
T5 sequence (whole entry): T1 sequence (P21452 whole entry) with Y266F

[18] = system: Substance-K receptor (Homo sapiens), P21452 [Y107A]
Substance-K receptor (Homo sapiens), P21452 [Y107A], sequence (P21452 whole entry Y107A): as the sequence (P21452 whole entry N110A) above, with Y107A, A110N counted along it

O=C1C[C@@H](NC(=O)CN2CCC(N3CCCCC3)CC2)C(=O)NC[C@H](Cc2ccccc2)NC(=O)[C@H](Cc2ccccc2)NC(=O)[C@H](Cc2c[nH]c3ccccc23)N1
pKi (Substance-K receptor): 9.40

O=C(O)CCC(=O)N[C@H]1CC(=O)N[C@@H](Cc2c[nH]c3ccccc23)C(=O)N[C@@H](Cc2ccccc2)C(=O)N[C@H](Cc2ccccc2)CNC1=O
pKi (Substance-K receptor): 7.90

NCCCC(=O)N[C@H]1CC(=O)N[C@@H](Cc2c[nH]c3ccccc23)C(=O)N[C@@H](Cc2ccccc2)C(=O)N[C@H](Cc2ccccc2)CNC1=O
pKi (Substance-K receptor): 8.10

O=C1CCC(=O)N[C@@H](Cc2c[nH]c3ccccc23)C(=O)N[C@@H](Cc2ccccc2)C(=O)N[C@H](Cc2c[nH]c3ccccc23)CN1
pKi (Substance-K receptor): 8.50

N[C@H]1CC(=O)NC[C@@H](Cc2ccccc2)NC(=O)[C@H](Cc2ccccc2)NC(=O)[C@H](Cc2c[nH]c3ccccc23)NC1=O
pKi (Substance-K receptor): 8.50

NC(=O)[C@@H]1CNC(=O)CCC(=O)N[C@@H](Cc2c[nH]c3ccccc23)C(=O)N[C@@H](Cc2ccccc2)C(=O)N1 (Trp-Phe-[Dap]-NH2; linker N-3 via Suc)
pKi (Substance-K receptor): 5.40

O=C1C[C@H](N2CCOCC2)C(=O)NC[C@@H](Cc2ccccc2)NC(=O)[C@H](Cc2ccccc2)NC(=O)[C@H](Cc2c[nH]c3ccccc23)N1
pKi (Substance-K receptor): 9.10

O=C1C[C@@H](NC(=O)CN2CCOCC2)C(=O)NC[C@@H](Cc2ccccc2)NC(=O)[C@H](Cc2ccccc2)NC(=O)[C@H](Cc2c[nH]c3ccccc23)N1
pKi (Substance-K receptor): 9.50

CSCC[C@H](NC(=O)[C@H](CC(C)C)NC(=O)CNC(=O)[C@@H](NC(=O)[C@H](Cc1ccccc1)NC(=O)[C@H](CO)NC(=O)[C@H](CC(=O)O)NC(=O)[C@@H](NC(=O)[C@H](CCCCN)NC(=O)[C@@H](N)Cc1c[nH]cn1)[C@@H](C)O)C(C)C)C(N)=O
UB [1]: inactive
KD/Ki [2]: 6.6 nM
KD/Ki [3]: 10.7 nM
UB [4]: inactive
UB [5]: inactive
KD/Ki [6]: 2 nM
KD/Ki [7]: 5.9 nM
UB [8]: inactive
KD/Ki [9]: 40 nM
UB [10]: inactive
KD/Ki [11]: 1.9 nM
UB [12]: inactive
KD/Ki [13]: 5.9 nM
UB [14]: inactive
KD/Ki [15]: 2.1 nM
KD/Ki [16]: 5.3 nM
KD/Ki [17]: 2.8 nM
KD/Ki [18]: 0.5 nM

O=C1CCCNC(=O)[C@@H](Cc2ccccc2)NC(=O)[C@H](Cc2ccccc2)NC(=O)[C@H](Cc2c[nH]c3ccccc23)N1
pKi (Substance-K receptor): 6.50

O=C1C[C@H](NCc2nn[nH]n2)C(=O)NC[C@@H](Cc2ccccc2)NC(=O)[C@H](Cc2ccccc2)NC(=O)[C@H](Cc2c[nH]c3ccccc23)N1
pKi (Substance-K receptor): 8.80

C=CCOC(=O)[C@@H]1CC(=O)N[C@@H](Cc2c[nH]c3ccccc23)C(=O)N[C@@H](Cc2ccccc2)C(=O)N[C@H](Cc2ccc(Cl)c(Cl)c2)C(=O)N1
pKi (Substance-K receptor): 6.50

O=C(N[C@H]1CCCCN(Cc2ccccc2)C(=O)[C@H](Cc2ccccc2)NC(=O)[C@H](Cc2c[nH]c3ccccc23)NC1=O)OCc1ccccc1
pKi (Substance-K receptor): 8.30

O=C1C[C@H](NC(=O)[C@]2(O)C[C@@H](O)[C@@H](O)[C@H](O)C2)C(=O)NC[C@@H](Cc2ccccc2)NC(=O)[C@H](Cc2ccccc2)NC(=O)[C@H](Cc2c[nH]c3ccccc23)N1
pKi (Substance-K receptor): 8.20

O=C1C[C@@H](N2CCOCC2)C(=O)NC[C@@H](Cc2ccccc2)NC(=O)[C@H](Cc2ccccc2)NC(=O)[C@H](Cc2c[nH]c3ccccc23)N1
pKi (Substance-K receptor): 9.80

N=C(N)NCC(=O)N[C@H]1CC(=O)N[C@@H](Cc2c[nH]c3ccccc23)C(=O)N[C@@H](Cc2ccccc2)C(=O)N[C@H](Cc2ccccc2)CNC1=O
pKi (Substance-K receptor): 8.40

N[C@H]1CC(=O)N[C@@H](Cc2c[nH]c3ccccc23)C(=O)N[C@@H](Cc2ccccc2)C(=O)N[C@H](Cc2ccccc2)CNC1=O
pKi (Substance-K receptor): 8.50

O=C1C[C@@H](C(=O)O)NC(=O)[C@@H](Cc2ccc(Cl)c(Cl)c2)NC(=O)[C@H](Cc2ccccc2)NC(=O)[C@H](Cc2c[nH]c3ccccc23)N1
pKi (Substance-K receptor): 6.40
